Experimental data reported in paper PMC7919418 (Genes & Development, 2021).

Columns and labels:
GFP reporter in OSCs [1] = conditions: tethering to nascent RNA; ref Batki et al. 2019; cited from earlier work
GFP reporter in OSCs [2] = test: Tethering reporter assay, λN-boxB recruitment to nascent RNA; assay type: cell-based, Drosophila; conditions: GFP by FACS, 2500 cells per experiment, normalized to control
Summary of the method: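 OSCs carrying a GFP reporter were nucleofected with λN-tagged protein plasmids (kit V, program T-029, six Mio. cells per transfection). Fold repression was derived from FACS GFP intensity relative to control, as mean ± SD of three biological replicates. For RNAi combinations, siRNA was given, then siRNA plus tethering plasmid 2 d later, with read-out 5 d after siRNA and 3 d after plasmid. Fusion expression was checked by western blot (Atp5a loading control).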

GFP-Ctp = test: Coimmunoprecipitation with Ctp; assay type: binding, Drosophila; conditions: western blot, Panx: S2 cells, GFP-Ctp and FLAG-Panx
Summary of the method: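 Lysates from S2 cells transfected with FLAG-Panx variant plasmids and GFP-Ctp were immunoprecipitated via GFP-Ctp. Input, unbound and immunoprecipitate fractions were analysed by western blot, with immunoprecipitate lanes loaded at 4× relative amount.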

B1: Panx: Panoramix, SFiNX subunit (protein)
chain: MEAPMKLEVKVENYVECGINEDEATPLREGTGETPPHAFACGVPMSGSGWCSDPEDGNLVHHSATPTSDEHLQPSLDTIEPKMEPKIKEDADNAMLDSLLADPFENNSPATLQTPADVKPNAMLDSVEQGSRSCELLPSEFSKRENLDDMDLFSLKAAKTLVPDEQQSFPQNDTPIDDPEAADLIAQKREILKMLEMTAENRKVKHKKKKHKKERSHRSNKHQEESRKRNHSNSSSDEGADDKNQFDCDYRGHKKYKNRRGSASSQNESSKERKLRDTELDYVPVRPDEHFIRPIKFSNLIERRPPQVEFNTVNLSKADKRSLAVARAELVLEQIQQKANKEEPPEFHMVDTICKLPVNESFRNQDCFENPSPICNNMNVVYKFNSTPGTRIDLSKWGLETVPEATKRLLRLLGIDVARLKELQSTVKPSQRILKLKKEQLEQGLAPTEEQETATLYKNAATQTERRTATRDAGTQVRLESKLNGAFWQNPHFDPMNLTQHQSNVMLALQEIYQTLPSATMAVKLSRALAPALAIIKGRQP
fold reporter silencing (λN tethering) (GFP reporter in OSCs [1]): ~20 fold

B2: Ctp: dynein light chain protein Cut up, Drosophila ortholog of LC8; λN fusion in tethering assay (protein)
chain: MSDRKAVIKNADMSEEMQQDAVDCATQALEKYNIEKDIAAYIKKEFDKKYNPTWHCIVGRNFGSYVTHETRHFIYFYLGQVAILLFKSG
cotranscriptional silencing (λN tethering) (GFP reporter in OSCs [2]): similarly strong repression

B3: C-terminal portion of Panx (amino acids 447–541): Panx fragment including the two predicted Ctp binding sites (protein, UniProt Q9W2H9 447-541, looked up, fragment)
chain: PTEEQETATLYKNAATQTERRTATRDAGTQVRLESKLNGAFWQNPHFDPMNLTQHQSNVMLALQEIYQTLPSATMAVKLSRALAPALAIIKGRQP
interaction with Ctp (co-IP) (GFP-Ctp): interacted with Ctp
